Source: ChEMBL document CHEMBL1122125, “Synthesis and in vivo antitumor activity of potential 5-fluorouracil prodrugs” (1982)

Experiments:
Type in all cases: functional
Mus musculus [1] = assay: Antitumor activity was determined for average weight on day 1 against P-388 leukemia in mice at a dose of 320 mg/kg
Method in brief: (§1)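 Male B6D2F1J mice, groups of 5, inoculated ip with 10⁶ P-388 cells on day 0. Drug given ip on days 1-4 (qd × 4) in sterile saline, or in 10% Tween 80 for the poorly water-soluble thioether. Average weight per mouse recorded on day 1, with reweighing on day 7 for percent weight change. Untreated control groups had 10-17 animals per experiment.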

Mus musculus [2] = assay: Antitumor activity was determined for average weight on day 1 against P-388 leukemia in mice at a dose of 40 mg/kg; method in brief: as §1
Mus musculus [3] = assay: Antitumor activity was determined for average weight on day 1 against P-388 leukemia in mice at a dose of 640 mg/kg; method in brief: as §1
Mus musculus [4] = assay: Antitumor activity was determined for average weight on day 1 against P-388 leukemia in mice at a dose of 80 mg/kg; method in brief: as §1
Mus musculus [5] = assay: Antitumor activity was determined for average 7-day weight change against P-388 leukemia in mice at a dose of 80 mg/kg
Method in brief: (§2)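 Male B6D2F1J mice given 10⁶ P-388 cells ip on day 0, then treated ip once daily on days 1-4 (qd × 4), 5 mice per dose group. Compounds dosed in sterile saline, except one lipophilic thioether given in 10% Tween 80. Mice weighed on days 1 and 7; mean weight per mouse on day 1 and 7-day weight change reported in g and as percent.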

Mus musculus [6] = assay: Antitumor activity was determined for average weight on day 1 against P-388 leukemia in mice at a dose of 160 mg/kg; method in brief: as §2
Mus musculus [7] = assay: Percent increase in life span against P-388 leukemia in mice was determined at a dose of 320 mg/kg; conditions: P388
Method in brief: (§3)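 Male B6D2F1J mice, 5 per dose group, received 10⁶ P-388 cells ip on day 0. Dosing was ip qd × 4 on days 1-4 in sterile saline, or 10% Tween 80 for the butyl thioether. Median survival times of treated (T) and untreated control (C, 10-17 mice) groups were compared: %ILS = [(T/C) − 1]100. Weights taken on days 1 and 7.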

Mus musculus [8] = assay: Percent increase in life span against P-388 leukemia in mice was determined at a dose of 40 mg/kg; conditions: P388; method in brief: as §3
Mus musculus [9] = assay: Percent increase in life span against P-388 leukemia in mice was determined at a dose of 640 mg/kg; conditions: P388; method in brief: as §3
Mus musculus [10] = assay: Percent increase in life span against P-388 leukemia in mice was determined at a dose of 80 mg/kg; conditions: P388; method in brief: as §3
Mus musculus [11] = assay: Antitumor activity was determined for average 7-day weight change against P-388 leukemia in mice at a dose of 160 mg/kg; method in brief: as §2
Mus musculus [12] = assay: Percent increase in life span against P-388 leukemia in mice was determined at a dose of 160 mg/kg; conditions: P388; method in brief: as §3
Mus musculus [13] = assay: Antitumor activity was determined for survival range of mice against P-388 leukemia in mice at a dose of 40 mg/kg
Method in brief: (§4)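 Male B6D2F1J mice implanted ip with 10⁶ P-388 cells on day 0; test agents given ip on days 1–4 (qd × 4) in sterile saline, or in 10% Tween 80 for the lipophilic thioether. Groups of 5 treated mice, with 10–17 untreated controls per experiment. Mice weighed on days 1 and 7 to give the 7-day weight change in g and %. Survival recorded in days as median and range.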

Mus musculus [14] = assay: Antitumor activity was determined for survival range of mice against P-388 leukemia in mice at a dose of 640 mg/kg; method in brief: as §4
Mus musculus [15] = assay: Antitumor activity was determined for survival range of mice against P-388 leukemia in mice at a dose of 80 mg/kg
Method in brief: (§5)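 Male B6D2F1J mice, 5 per dose group, implanted ip with 10⁶ P-388 leukemia cells on day 0. Drug given ip daily on days 1-4 (qd × 4) in sterile saline, or in 10% Tween 80 for the butyl thioether. Survival range recorded in days. Untreated control groups had 10-17 animals per experiment. Mice weighed on days 1 and 7.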

Mus musculus [16] = assay: Antitumor activity was determined for median survival of mice against P-388 leukemia in mice at a dose of 80 mg/kg; method in brief: as §4
Mus musculus [17] = assay: Antitumor activity was determined for survival range of mice against P-388 leukemia in mice at a dose of 160 mg/kg; method in brief: as §4
Mus musculus [18] = assay: Antitumor activity was determined for survival range of mice against P-388 leukemia in mice at a dose of 320 mg/kg; method in brief: as §4
Mus musculus [19] = assay: Antitumor activity was determined for median survival of mice against P-388 leukemia in mice at a dose of 40 mg/kg; method in brief: as §4
Mus musculus [20] = assay: Antitumor activity was determined for median survival of mice against P-388 leukemia in mice at a dose of 640 mg/kg; method in brief: as §4
Mus musculus [21] = assay: Antitumor activity was determined for median survival of mice against P-388 leukemia in mice at a dose of 320 mg/kg; method in brief: as §4
Mus musculus [22] = assay: Antitumor activity was determined for 7-day average percent weight change against P-388 leukemia in mice at a dose of 160 mg/kg; method in brief: as §2
Mus musculus [23] = assay: Antitumor activity was determined for 7-day average percent weight change against P-388 leukemia in mice at a dose of 320 mg/kg; method in brief: as §2
Mus musculus [24] = assay: Antitumor activity was determined for 7-day average percent weight change against P-388 leukemia in mice at a dose of 40 mg/kg; method in brief: as §2
Mus musculus [25] = assay: Antitumor activity was determined for 7-day average percent weight change against P-388 leukemia in mice at a dose of 640 mg/kg; method in brief: as §2
Mus musculus [26] = assay: Antitumor activity was determined for 7-day average percent weight change against P-388 leukemia in mice at a dose of 80 mg/kg; method in brief: as §2
L1210 = assay: Evaluated for cytotoxicity against L1210 mouse leukemia cells; conditions: read-out: ID50 (the source's name)
Method in brief: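 L1210 murine leukemia cells in Eagle's minimal essential medium with 15% fetal calf serum, streptomycin (100 μg/mL), penicillin (100 units/mL) and 0.05 mM 2-mercaptoethanol. Cells counted by Coulter counter after 48 h exposure. ID50 is the 50% growth-inhibitory dose. Triplicate assays, standard deviation ±10%.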

Mus musculus [27] = assay: Antitumor activity was determined for average 7-day weight change against P-388 leukemia in mice at a dose of 40 mg/kg; method in brief: as §2
Mus musculus [28] = assay: Antitumor activity was determined for median survival of mice against P-388 leukemia in mice at a dose of 160 mg/kg; method in brief: as §4
Mus musculus [29] = assay: Antitumor activity was determined for average 7-day weight change against P-388 leukemia in mice at a dose of 4 mg/kg; method in brief: as §2
Mus musculus [30] = assay: Antitumor activity was determined for average 7-day weight change against P-388 leukemia in mice at a dose of 8 mg/kg; method in brief: as §2
Mus musculus [31] = assay: Antitumor activity was determined for average weight on day 1 against P-388 leukemia in mice at a dose of 2 mg/kg; method in brief: as §1
Mus musculus [32] = assay: Antitumor activity was determined for average weight on day 1 against P-388 leukemia in mice at a dose of 4 mg/kg; method in brief: as §1
Mus musculus [33] = assay: Antitumor activity was determined for average weight on day 1 against P-388 leukemia in mice at a dose of 8 mg/kg; method in brief: as §1
Mus musculus [34] = assay: Percent increase in life span against P-388 leukemia in mice was determined at a dose of 4 mg/kg; conditions: P388; method in brief: as §3
Mus musculus [35] = assay: Percent increase in life span against P-388 leukemia in mice was determined at a dose of 8 mg/kg; conditions: P388; method in brief: as §3
Mus musculus [36] = assay: Percent increase in life span against P-388 leukemia in mice was determined at a dose of 2 mg/kg; conditions: P388; method in brief: as §3
Mus musculus [37] = assay: Antitumor activity was determined for survival range of mice against P-388 leukemia in mice at a dose of 4 mg/kg; method in brief: as §4
Mus musculus [38] = assay: Antitumor activity was determined for survival range of mice against P-388 leukemia in mice at a dose of 8 mg/kg; method in brief: as §5
Mus musculus [39] = assay: Antitumor activity was determined for median survival of mice against P-388 leukemia in mice at a dose of 2 mg/kg; method in brief: as §4
Mus musculus [40] = assay: Antitumor activity was determined for median survival of mice against P-388 leukemia in mice at a dose of 8 mg/kg; method in brief: as §4
Mus musculus [41] = assay: Antitumor activity was determined for survival range of mice against P-388 leukemia in mice at a dose of 2 mg/kg; method in brief: as §4
Mus musculus [42] = assay: Antitumor activity was determined for median survival of mice against P-388 leukemia in mice at a dose of 4 mg/kg; method in brief: as §4
Mus musculus [43] = assay: Antitumor activity was determined for 7-day average percent weight change against P-388 leukemia in mice at a dose of 2 mg/kg; method in brief: as §2
Mus musculus [44] = assay: Antitumor activity was determined for 7-day average percent weight change against P-388 leukemia in mice at a dose of 4 mg/kg; method in brief: as §2
Mus musculus [45] = assay: Antitumor activity was determined for 7-day average percent weight change against P-388 leukemia in mice at a dose of 8 mg/kg; method in brief: as §2
Mus musculus [46] = assay: Antitumor activity was determined for average 7-day weight change against P-388 leukemia in mice at a dose of 2 mg/kg; method in brief: as §2
Mus musculus [47] = assay: Antitumor activity was determined for average 7-day weight change against P-388 leukemia in mice at a dose of 320 mg/kg; method in brief: as §2
Mus musculus [48] = assay: Antitumor activity was determined for average 7-day weight change against P-388 leukemia in mice at a dose of 640 mg/kg; method in brief: as §2

SMILES | Average weight (Mus musculus [1]) [g mouse-1] | Average weight (Mus musculus [3]) [g mouse-1] | Average weight (Mus musculus [4]) [g mouse-1] | Average weight (Mus musculus [5]) [g mouse-1] | Average weight (Mus musculus [6]) [g mouse-1] | ILS at 320 mg/kg (Mus musculus [7]) [%] | ILS at 640 mg/kg (Mus musculus [9]) [%] | ILS at 80 mg/kg (Mus musculus [10]) [%] | Average weight (Mus musculus [11]) [g mouse-1] | ILS at 160 mg/kg (Mus musculus [12]) [%] | Survival range (Mus musculus [14]) | Survival range (Mus musculus [15]) | Survival median (Mus musculus [16]) | Survival range (Mus musculus [17]) | Survival range (Mus musculus [18]) | Survival median (Mus musculus [20]) | Survival median (Mus musculus [21]) | Weight change (Mus musculus [22]) [%] | Weight change (Mus musculus [23]) [%] | IC50 (L1210) [µM] | also measured
O=c1[nH]c(=O)n(C2OC[C@@H](O)[C@H]2O)cc1F (stereo partly drawn) | 25.8 | 25.6 | 24.2 | 2.6 | 24.2 | 41 | 75 | 16 | 1.6 | 25 | 17 | 11 | 14 | 14 | 16 | 21 | 17 | 8 | 1 | 130 | Average weight (Mus musculus [2]): 25.2 g mouse-1; ILS at 40 mg/kg (Mus musculus [8]): 0%; Survival range (Mus musculus [13]): 12; Survival median (Mus musculus [19]): 12; Weight change (Mus musculus [24]): 12%; Weight change (Mus musculus [25]): -9%; Weight change (Mus musculus [26]): 11%; Average weight (Mus musculus [27]): 3 g mouse-1; Survival median (Mus musculus [28]): 15
O=c1[nH]c(=O)n([C@@H]2O[C@H](CO)[C@@H](O)[C@H]2O)cc1F [5-FLUOROURIDINE] | – | – | – | – | – | – | – | – | – | – | – | – | – | – | – | – | – | – | – | 0.0024 | Average weight (Mus musculus [29]): -3.2 g mouse-1; Average weight (Mus musculus [30]): -6 g mouse-1; Average weight (Mus musculus [31]): 26 g mouse-1; Average weight (Mus musculus [32]): 26.4 g mouse-1; Average weight (Mus musculus [33]): 25.8 g mouse-1; ILS at 4 mg/kg (Mus musculus [34]): 75%; ILS at 8 mg/kg (Mus musculus [35]): 91%; ILS at 2 mg/kg (Mus musculus [36]): 66%; Survival range (Mus musculus [37]): 18; Survival range (Mus musculus [38]): 21; Survival median (Mus musculus [39]): 20; Survival median (Mus musculus [40]): 23; Survival range (Mus musculus [41]): 18; Survival median (Mus musculus [42]): 21; Weight change (Mus musculus [43]): 5%; Weight change (Mus musculus [44]): -12%; Weight change (Mus musculus [45]): -23%; Average weight (Mus musculus [46]): 1.2 g mouse-1
C[C@H]1O[C@@H](n2cc(F)c(=O)[nH]c2=O)[C@H](O)[C@@H]1O [DOXIFLURIDINE] | 26.2 | 27 | 28.6 | 2.2 | 26.8 | 54 | 54 | 18 | 0.4 | 36 | 9 | 11 | 13 | 14 | 15 | 17 | 17 | 2 | -5 | 140 | Average weight (Mus musculus [47]): -1.4 g mouse-1; Average weight (Mus musculus [48]): -5.6 g mouse-1; Weight change (Mus musculus [25]): -21%; Weight change (Mus musculus [26]): 7%; Survival median (Mus musculus [28]): 15
